This is a sample that favours compounds with a hit; in the whole collection about 4% have one here.
CHO parental Ca = ATP-evoked calcium signal inhibitors, parental CHO, primary screen, counter-screen for OX1R antagonist project, cell-based, fluorescence, Fluo-8 calcium dye; parental CHO-K1, ATP-induced calcium, Fluo-8 fluorescence; inhibition, % at 5.6 µM; AID 463079, 2010; 330,000 tested, 0.63% active;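 active = inhibition above that plate's mean sample inhibition plus 3 SD, cut at about 26% in these data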
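Assay system: untransfected parental CHO cell line. Also added: ATP agonist challenge. Dosing: one dose, 5.6 µM nominal. Measured by: Fluo-8 fluorescence. Read-out: % inhibition. Benchmarks: ATP wells versus no-ATP DMSO wells. Repeats: no replicates.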
TAAR1 ag = human TAAR1 agonists, primary screen, Fluo-8 calcium fluorescence, CHO RD-HGA16 cells | Trace amine-associated receptor 1 (Homo sapiens), Q96RJ0 | 360,000 tested, 0.99% active | activation, % at 3 µM | vehicle wells 0%, saturating PEA agonist 100%;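 active = activation above the mean activation of all test compounds in the run plus 3 SD, cut at about 38% in these data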
Target sequence (Q96RJ0 whole entry, looked up): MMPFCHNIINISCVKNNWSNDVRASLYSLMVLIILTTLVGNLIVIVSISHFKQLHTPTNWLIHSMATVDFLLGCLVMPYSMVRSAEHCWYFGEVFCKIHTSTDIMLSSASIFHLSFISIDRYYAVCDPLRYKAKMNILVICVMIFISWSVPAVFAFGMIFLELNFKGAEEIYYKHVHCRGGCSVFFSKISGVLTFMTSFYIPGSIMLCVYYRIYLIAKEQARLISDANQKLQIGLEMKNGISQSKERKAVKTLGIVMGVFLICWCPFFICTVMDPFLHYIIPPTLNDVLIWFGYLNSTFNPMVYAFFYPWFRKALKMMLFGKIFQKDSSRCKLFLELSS
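Assay system – CHO-derived RD-HGA16 cells with stable Gα16 and human TAAR1 · Compound dosing – one-point dosing at 3 µM (nominal) · Incubation – 17-24 h seeding, 75 min 37 °C dye, 30 min RT · Measured by – kinetic Fluo-8 calcium fluorescence · Control set – DMSO vehicle as 0%, PEA at EC100 as 100% · Repeats – single well for each compound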
OX1R antag-1 = OX1R (HCRTR1) antagonists, primary screen, fluorescence, CHO/OX1R cells, Fluo-8 calcium, orexin A. 330,000 tested, 0.43% active. Orexin/Hypocretin receptor type 1 (Homo sapiens), O43613. Fluo-8 calcium fluorescence. inhibition, % at 5 µM;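 active = inhibition above its plate's threshold, mean inhibition of all tested compounds on the plate plus 3 SD, cut at about 37% in these data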
Target sequence (O43613 whole entry, looked up): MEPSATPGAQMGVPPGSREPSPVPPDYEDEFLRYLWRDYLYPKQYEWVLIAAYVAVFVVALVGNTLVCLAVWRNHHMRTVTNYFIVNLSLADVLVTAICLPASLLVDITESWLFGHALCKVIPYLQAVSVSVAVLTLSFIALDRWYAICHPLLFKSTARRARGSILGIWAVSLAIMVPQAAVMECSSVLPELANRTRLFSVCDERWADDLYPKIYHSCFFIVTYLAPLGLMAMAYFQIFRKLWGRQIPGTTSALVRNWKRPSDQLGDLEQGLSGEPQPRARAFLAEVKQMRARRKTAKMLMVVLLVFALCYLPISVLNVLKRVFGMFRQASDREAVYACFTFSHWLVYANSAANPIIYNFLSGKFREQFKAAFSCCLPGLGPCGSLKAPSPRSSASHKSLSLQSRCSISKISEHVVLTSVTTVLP
OX1R antag-2 = antagonists of human orexin 1 receptor (OX1R). Orexin/Hypocretin receptor type 1 (Homo sapiens), O43613. OX1R-expressing cells, FRET antagonist read-out. inhibition, % at 6.6 µM. 330,000 tested, 1.8% active; in the data active = inhibition mostly above about 38%, no sharp cut-off; inactive = mostly below about 40%
TAAR1 antagonist = human TAAR1 antagonists, primary screen, Fluo-8 calcium fluorescence, CHO RD-HGA16 cells; Trace amine-associated receptor 1 (Homo sapiens), Q96RJ0; 360,000 tested, 1.5% active; antagonist; AID 624466, 2012; inhibition, % at 3 µM;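 active = inhibition above a per-plate cutoff, the mean inhibition of test compounds on that plate plus 3 SD, cut at about 49% in these data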
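Test system – hTAAR1-expressing CHO RD-HGA16 cells, Gα16-coupled · Reagent – β-PEA at EC80 concentration, post-compound challenge · Compound dosing – 3 µM, single point · Timing – 140 s kinetic read after compound, 140 s after agonist · Detection – Fluo-8 intracellular calcium dye fluorescence, real-time kinetic reads · Control set – DMSO and EC80 PEA controls · Repeats – n of 1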
OX1R Ca confirm = OX1R (HCRTR1) antagonists, confirmation, fluorescence, CHO/OX1R cells, Fluo-8 calcium, orexin A | shares compounds with OX1R antag-1 | orexin A calcium Fluo-8 fluorescence | inhibition, % at 5 µM | 1,100 tested, 38% active | AID 492963, 2010; in the data active = inhibition above about 29%
CHO Ca triplic = ATP-evoked calcium inhibition in parental CHO, counter-screen for OX1R antagonist project, cell-based, fluorescence, CHO-K1, triplicate; AID 492965, 2010; shares compounds with OX1R antag-1; ATP-induced calcium, Fluo-8 fluorescence; 1,100 tested, 9.3% active; inhibition, % at 5.6 µM;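 active = inhibition above a per-plate limit, the mean inhibition of that plate's test compounds plus 3 SD, cut at about 25% in these data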
A number is an active result; 0 = inactive; - = not tested or not shown.

SMILES | CHO parental Ca | TAAR1 ag | OX1R antag-1 | OX1R antag-2 | TAAR1 antagonist | OX1R Ca confirm | CHO Ca triplic
CCCN1C(=O)/C(=C/c2ccc(N3CCOCC3)cc2)NC1=S | 0 | 53.9 | 0 | 0 | 0 | 0 | 0
COC(=O)c1ccc(N(CC(=O)NC2CCCCC2)C(=O)CNC(=O)c2ccco2)cc1 | 0 | 0 | 0 | 0 | 0 | - | -
COc1cccc(CNc2nnnn2C)c1 | 0 | 0 | 0 | 0 | 0 | - | -
S=C(NCc1ccccc1)C(=S)NCc1ccccc1 | - | 0 | - | - | 0 | - | -
COc1ccc(CNC(=O)C[C@H]2C(=O)N(Cc3ccc(OC)cc3)C[C@@H]2Cc2ccccc2)cc1 | 0 | 0 | 0 | 0 | 0 | - | -
O=C(CCCOc1ccccc1)Nc1ccc(Cl)c(S(=O)(=O)N2CCOCC2)c1 | 0 | 0 | 0 | 0 | 0 | 0 | 0
COc1cc(/C=N/NC(=O)c2ccncc2)ccc1OC(=O)c1cccc(F)c1 | 0 | 0 | 0 | 0 | 0 | - | -
COC(=O)c1c(C)oc2ccc(N(C(=O)c3ccncc3)S(=O)(=O)c3ccc(C)cc3)cc12 | 0 | - | 39 | 0 | - | 0 | 0
C=C(C)COc1ccc(-c2[nH]ncc2-c2ccccc2OC)c(O)c1 | 0 | 0 | 0 | 0 | 0 | 0 | 0
Oc1ccccc1N=N/C(=N/Nc1ccccc1O)c1ccccc1 | 0 | 0 | 0 | 0 | 0 | - | -
COc1ccccc1C(=O)NC(CCSC)C(=O)NCCCSc1ccccc1 (stereo not drawn) | 0 | 0 | 0 | 0 | 0 | - | -
CCOC(=O)COc1cc([N+](=O)[O-])cc2cccnc12 | 0 | 0 | 0 | 42.0 | 0 | - | -
CCOC(=O)NC(c1ccc(C(C)C)cc1)C(Cl)(Cl)Cl (stereo not drawn) | 0 | 0 | 42 | 0 | 0 | 0 | 0
CCOC(=O)c1oc2ccc(S(=O)(=O)n3nc(-c4ccccc4)cc3N)cc2c1C | 32 | 0 | 0 | 0 | 0 | - | -
Cc1cccc(-c2nc3c(c(SCC(=O)N4CCOCC4)n2)Cc2c(CO)cnc(C)c2O3)c1 | 0 | - | 0 | 0 | - | - | -
COC(=O)c1ccc2c(c1)C(C)(C)C(/C=C/c1ccc(O)cc1)=[N+]2C | 0 | 0 | 0 | 0 | 0 | 65.9 | 52.5
CN(C)c1ccc(/C=C/C=C2/SC(=S)N(c3ccccc3)C2=O)cc1 | 0 | 0 | 0 | 0 | 0 | 57 | 60
c1ccc(Cn2ncc3c(NCc4ccco4)ncnc32)cc1 | 0 | 0 | 0 | 0 | 0 | - | -
COc1ccc(-c2sc3cc(OC)c(OC)cc3c2C#CCCO)cc1 | 0 | 0 | 0 | 0 | 0 | - | -
COc1ccc2ccccc2c1/C=N/NC(=O)c1nnn(-c2nonc2N)c1C(C)C | 0 | 0 | 0 | 60 | 55 | - | -
CCOC(=O)c1c(C)c(C)n2c1NC(=O)C2 | - | 0 | - | - | 0 | - | -
Cc1ccccc1-c1nnn(Cc2cccc(S(=O)(=O)N3CCOCC3)c2)n1 | 0 | 0 | 44 | 0 | 60 | 44 | 0
N=c1c2c(-c3ccccc3)c(-c3ccccc3)n(Cc3ccco3)c2ncn1Cc1ccccc1 | 0 | 0 | 59.1 | 0 | 0 | 43.2 | 0
CC(C)(C)c1cc2nc(N)nc(N)n2n1 | 0 | 0 | 49.7 | 0 | 0 | 0 | 0
CC(=O)c1cccc(NC(=O)c2ccc(N(C)S(=O)(=O)c3ccc(C)cc3)cc2)c1 | 0 | 0 | 0 | 0 | 55 | - | -
SMILES | CHO parental Ca | TAAR1 ag | OX1R antag-1 | OX1R antag-2 | TAAR1 antagonist | OX1R Ca confirm | CHO Ca triplic
N#CC(C#N)=C1C=CC=CN1/C(=C\c1ccccc1)C(=O)c1cccs1 | 0 | 0 | 0 | 0 | 0 | - | -
CCC(CC)C(=O)Nc1cccc(C(=O)Nc2ccc(S(N)(=O)=O)cc2)c1 | 0 | 0 | 0 | 0 | 0 | - | -
CCOc1ccccc1NC(=O)c1cc(S(=O)(=O)NCc2ccco2)ccc1F | 0 | 0 | 39.8 | 0 | 0 | 0 | 0
CCc1ccc(C(=O)CN2CCSC2=N)cc1 | 0 | 0 | 0 | 0 | 0 | - | -
Cn1cc(CNC(=O)c2cc(COc3ccc4c(c3)CCCC4)on2)cn1 | 0 | 0 | 0 | 0 | 0 | - | -
Cc1cc(C)cc(NC(=S)N(Cc2cccc(Br)c2)CC2CCC(C(=O)O)CC2)c1 (stereo not drawn) | 0 | 0 | 0 | 0 | 0 | - | -
Nc1nc2c(ncn2[C@@H]2O[C@H](C(=O)NCC(F)(F)F)[C@@H](O)[C@H]2O)c(=O)[nH]1 | - | 0 | - | - | 0 | - | -
COc1ccc(-c2ocnc2C(=O)NCc2nn(-c3ccccc3)nc2C)cc1 | 0 | 0 | 0 | 0 | 0 | 0 | 29.2
CC[C@@]1(C(=O)OC)N[C@H](CN(C)C(=O)COC)[C@@H]2C(=O)N(C)C(=O)[C@@H]21 | 0 | 0 | 0 | 0 | 0 | - | -
OCCNc1nc(Nc2ccccc2)nc(Nc2ccccc2)n1 | 0 | 0 | 0 | 0 | 0 | - | -
COCCNC(=O)CN(c1ccc(F)cc1)S(=O)(=O)c1ccc2c(c1)OCCO2 | 0 | 0 | 0 | 0 | 0 | - | -
COCCN=c1scc(-c2cc(OC)ccc2OC)n1/N=C/c1c[nH]c2ccccc12 | 0 | 0 | 0 | 0 | 0 | 34.9 | 0
NC(=O)c1ccc(NC(=O)C#Cc2ccccc2)cc1 | 0 | 0 | 0 | 0 | 0 | - | -
O=C(CN(c1ccccc1)S(=O)(=O)c1ccccc1[N+](=O)[O-])N1CCCC1 | 0 | 0 | 0 | 0 | 0 | - | -
COc1cccc(C(=O)Nc2cc(C)c3c(=O)oc4ccccc4c3n2)c1 | 0 | 0 | 0 | 45 | 0 | - | -
COc1cc(NC(=S)NCc2ccco2)cc(OC)c1OC | 0 | 0 | 77 | 0 | 0 | 0 | 0
O=C(c1ccccc1)N1CCN(c2ncccn2)CC1 | 0 | 0 | 0 | 0 | 0 | - | -
CCCCCCNC(=O)O[C@H]1C[C@H](C(=O)OC)[C@H](C(=O)OC)C2CN(S(=O)(=O)c3ccc(C)cc3)C[C@@]21O (stereo partly drawn) | - | 0 | - | - | 0 | - | -
Cc1cc(C)cc(OCC(=O)OCc2cc([N+](=O)[O-])cc3c2OCOC3)c1 | 0 | 0 | 0 | 0 | 0 | - | -
COC(=O)c1c(-c2ccc(N(C)C)cc2)sc2ccc(OC)cc12 | 0 | 0 | 65.1 | 0 | 0 | 0 | 0
